Shown are actives, neighbours in structure and some others; about 0.17% of the full set was active somewhere.
Bim-Bcl-W = disrupts Bim peptide binding to human Bcl-W | Q92843 | bead-based flow cytometry | inhibition, % at 10 µM | actives 0.02% (n = 190,000) | AID 952;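 also: 0% = bound tracer without compound and 100% = peptide blocker; higher means less fluorescent Bim peptide bound to Bcl-W beads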
Target sequence (Q92843 whole entry, looked up): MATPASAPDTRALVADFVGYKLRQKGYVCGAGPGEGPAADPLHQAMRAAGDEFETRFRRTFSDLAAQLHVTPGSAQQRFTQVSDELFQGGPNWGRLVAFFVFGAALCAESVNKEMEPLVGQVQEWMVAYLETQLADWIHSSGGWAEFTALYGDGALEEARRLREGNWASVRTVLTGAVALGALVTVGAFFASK
Bcl-XL Bim block = inhibitors of Bim-Bcl-XL interaction, human; Q07817; Bim peptide-Bcl-XL binding, bead flow cytometry, fluorescence; inhibition, % at 10 µM; actives 0.04% (n = 190,000)
Bim-Bcl-B = inhibitors of Bim-Bcl-B interaction, human. inhibition, % at 10 µM. actives 0.073% (n = 190,000). Q9HD36. bead-based flow cytometry, Bim peptide-Bcl-B binding;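 also: 0% = tracer peptide without compound and 100% = reference inhibitor peptide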
Bim-Bfl-1 = inhibitors of Bim-Bfl-1 interaction, human. inhibition, % at 10 µM. actives 0.12% (n = 190,000). Bead-based flow cytometry, Bim-Bfl-1 binding inhibition. Q16548;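 also: 0% = wells without compound plus tracer and 100% = blocker peptide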
Biofilm kill mix = mixture kills Candida albicans biofilm cells; C. albicans biofilm persisters + clotrimazole, fluorescence viability; primary screen in compound mixtures of four per well; inhibition, % at 7.6 µM; actives 0.02% (n = 120,000);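 active = inhibition above 30.3% in the primary screen of four-compound pools, then above 30% when the compound was retested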;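 also: compounds exposed to preformed 24 h biofilms for 48 h; 0% = untreated biofilm control and 100% = clotrimazole plus chlorhexidine kill blank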
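System: C. albicans CAF4-2 wild-type biofilms; Medium: RPMI/MOPS medium, pH 7.0; Reagent: Clotrimazole, 50 µg/mL; Times: biofilm formation 24 h, compound exposure 48 h, 37 °C; Detection: 2-h Alamar Blue fluorescence, 535/590 nm excitation/emission; Evaluation: percent inhibition of biofilm viability.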
Bim-Bcl-2 = inhibitors of Bim-Bcl-2 interaction, human; AID 950; actives 0.06% (n = 190,000); Bead-based flow cytometry, Bim peptide-Bcl-2 binding; P10415; inhibition, % at 10 µM; in the data active = inhibition above about 40%;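 also: 0% = no compound wells with probe peptide and 100% = reference peptide inhibitor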
* marks the source's active call; other numbers are inactive results; · = no result shown. Rule as the data show it, unless noted: active = inhibition above about 40%.

SMILES	Bim-Bcl-W	Bcl-XL Bim block	Bim-Bcl-B	Bim-Bfl-1	Biofilm kill mix	Bim-Bcl-2
CC12CN3CCN(CC(C3)C1O)C2 (stereo not given)	2	-2	-3	-6	·	-3
COP(=O)(CC(=O)O)c1ccccc1 (stereo not given)	36	51*	95*	-3	·	26
c1ccc(-c2nc(N3CCOCC3)s[n+]2-c2ccccc2)cc1	7	9	-44	52*	19	14
Cc1cccc(-n2c(O)c(/C=N/Nc3nc4c(c(=O)n(C)c(=O)n4C)n3C)c(=O)[nH]c2=S)c1	-4	-5	-10	-11	8	-6

Source: PubChem
